Where “and” joins values, the source holds several entries; their conditions need not be identical. Equal values may be shown once.
Assays:
Format in all cases: functional
Rattus norvegicus [1] = assay: Hypolipidemic effects(liver weight) in male rats at 12.50 mg/kg; conditions: dose 12.5 mg/kg
Outline: (§1)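 Head-to-head oral dosing at 12.5, 25 and 50 mg/kg daily […] in male rats kept on a high lipid diet, alongside gemfibrozil reference. Plasma lipid fractions and liver weight expressed as % change vs controls.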

Rattus norvegicus [2] = assay: Hypolipidemic effects as the ratio of (HDL/LDL) in male rats at dose 25 mg/kg.
Outline: (§2)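 Male rats on a high lipid diet, dosed orally […] at 12.5, 25 or 50 mg/kg, with gemfibrozil reference. HDL/LDL (VLDL included) ratio from densitometry of polyacrylamide gel electrophoresis patterns of plasma. Expressed as % change vs controls.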

Rattus norvegicus [3] = assay: Hypolipidemic effects (Low-density lipoprotein (LDL) cholesterol) in male rats at 12.50 mg/kg; conditions: dose 12.5 mg/kg; outline: as §1
Rattus norvegicus [4] = assay: Hypolipidemic effects as the ratio of (HDL/LDL) in male rats at dose 50 mg/kg.; outline: as §2
Rattus norvegicus [5] = assay: Hypolipidemic effects(plasma cholesterol) in male rats at 12.50 mg/kg; conditions: dose 12.5 mg/kg; outline: as §1
Rattus norvegicus [6] = assay: Hypolipidemic effects(plasma cholesterol) in male rats at 25 mg/kg; outline: as §1
Rattus norvegicus [7] = assay: Hypolipidemic effects(plasma TG) in male rats;Compound was screening orally at 50 mg/Kg
Outline: (§3)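 Male rats, 10 per group, fed 7 days on chow with 10% fat (5.5% added peanut oil), 1.5% cholesterol and 0.1% cholic acid. Oral gavage on days 4-7 in 4% acacia, usually 50 mg/kg daily. Fasted overnight, killed day 8, atrial blood into EDTA. Plasma cholesterol, TG and HDL cholesterol (after MnCl2/heparin precipitation) by Autoanalyzer. % change vs controls, Student's t test.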

Rattus norvegicus [8] = assay: Hypolipidemic effects (high-density lipoprotein (HDL) cholesterol) in male rats at 25 mg/kg; outline: as §1
Rattus norvegicus [9] = assay: Hypolipidemic effects(plasma TG) in male rats at 25 mg/kg; outline: as §1
Rattus norvegicus [10] = assay: Hypolipidemic effects(plasma TG) in male rats at 12.50 mg/kg; conditions: dose 12.5 mg/kg; outline: as §1
Rattus norvegicus [11] = assay: Hypolipidemic effects(liver weight) in male rats at 25 mg/kg; outline: as §1
Rattus norvegicus [12] = species: Rattus norvegicus; assay: Hypolipidemic effects (low-density lipoprotein (LDL) cholesterol) in male rats; outline: as §3
Rattus norvegicus [13] = species: Rattus norvegicus; assay: Hypolipidemic effects(liver weight) in male rats; outline: as §3
Rattus norvegicus [14] = assay: Hypolipidemic effects (high-density lipoprotein (HDL) cholesterol) in male rats; Compound was screening orally at 50 mg/Kg; outline: as §3
Rattus norvegicus [15] = assay: Hypolipidemic effects (high-density lipoprotein (HDL) cholesterol) in male rats at 12.50 mg/kg; conditions: dose 12.5 mg/kg; outline: as §1
Rattus norvegicus [16] = assay: Hypolipidemic effects(plasma cholesterol) in male rats;Compound was screening orally at 50 mg/Kg; outline: as §3
Rattus norvegicus [17] = assay: Hypolipidemic effects as the ratio of (HDL/LDL) in male rats at dose 12.5 mg/kg.; outline: as §2
Rattus norvegicus [18] = assay: Hypolipidemic effects (Low-density lipoprotein (LDL) cholesterol) in male rats at 25 mg/kg; outline: as §1
Rattus norvegicus [19] = assay: Hypolipidemic effects (high-density lipoprotein (HDL) cholesterol) in male rats at 50 mg/kg orally; conditions: route oral; outline: as §1
Rattus norvegicus [20] = assay: Hypolipidemic effects(plasma cholesterol) in male rats at 50 mg/kg; outline: as §1
Rattus norvegicus [21] = assay: Hypolipidemic effects(plasma TG) in male rats at 50 mg/kg; outline: as §1
Rattus norvegicus [22] = assay: Hypolipidemic effects(liver weight) in male rats at 50 mg/kg; outline: as §1
Rattus norvegicus [23] = assay: Hypolipidemic effects (high-density lipoprotein (HDL) cholesterol) in male rats at 50 mg/kg; outline: as §1
Rattus norvegicus [24] = assay: Hypolipidemic effects(plasma cholesterol) in male rats at a dose of 50 mg/kg; outline: as §3
Rattus norvegicus [25] = assay: Hypolipidemic effects (Low-density lipoprotein (LDL) cholesterol) in male rats at 50 mg/kg; outline: as §1
Rattus norvegicus [26] = assay: Hypolipidemic effects(liver weight) in male rats at 12.5 mg/kg; outline: as §1
Rattus norvegicus [27] = assay: Hypolipidemic effects (high-density lipoprotein (HDL) cholesterol) in male rats at 12.5 mg/kg; outline: as §1
Rattus norvegicus [28] = assay: Hypolipidemic effects (high-density lipoprotein (HDL) cholesterol) in male rats at a dose of 50 mg/kg; Compound was screening orally at 50 mg/Kg; outline: as §3
Rattus norvegicus [29] = assay: Hypolipidemic effects (Low-density lipoprotein (LDL) cholesterol) in male rats at a dose of 50 mg/kg; Compound was screening orally at 50 mg/Kg; outline: as §3
Rattus norvegicus [30] = assay: Hypolipidemic effects(plasma TG) in male rats at a dose of 50 mg/kg; outline: as §3

Compound | Change (Rattus norvegicus [1]) [%] | Change (Rattus norvegicus [2]) [%] | Change (Rattus norvegicus [3]) [%] | Change (Rattus norvegicus [4]) [%] | Change (Rattus norvegicus [5]) [%] | Change (Rattus norvegicus [6]) [%] | Change (Rattus norvegicus [8]) [%] | Change (Rattus norvegicus [9]) [%] | Change (Rattus norvegicus [10]) [%] | Change (Rattus norvegicus [11]) [%] | Change (Rattus norvegicus [15]) [%] | Change (Rattus norvegicus [17]) [%] | Change (Rattus norvegicus [18]) [%] | further results
CC(C)(CCCOc1ccc(SCCCC(C)(C)C(=O)O)cc1)C(=O)O | 0 | 302 | -25 | 785 | -19 | -22 | 232 | 37 | 0 | 6 | 74 | 101 | -40 | Change (Rattus norvegicus [7]): -40%; Change (Rattus norvegicus [12]): -51%; Change (Rattus norvegicus [13]): 18%; Change (Rattus norvegicus [14]): 628%; Change (Rattus norvegicus [16]): -44%
CC(C)(CCCCOc1ccc(OCCCCC(C)(C)C(=O)O)cc1)C(=O)O | 4 | 339 | -40 | 1722 | -33 | -35 | 227 | 0 | -16 | 14 | 81 | 180 | -50 | Change (Rattus norvegicus [19]): 1477%; Change (Rattus norvegicus [20]): 0%; Change (Rattus norvegicus [21]): -20%; Change (Rattus norvegicus [22]): 36%; Change (Rattus norvegicus [23]): 1477%
Cc1ccc(C)c(OCCCC(C)(C)C(=O)O)c1 [GEMFIBROZIL] | 7 | – | -16 | – | 0 | – | – | – | 45 | – | 134 | – | – | Change (Rattus norvegicus [24]): 0%; Change (Rattus norvegicus [2]; 25 mg/kg): 214% [middle of 5 runs]; Change (Rattus norvegicus [4]; 50 mg/kg): 364% and 594% and 405%; Change (Rattus norvegicus [25]): -42%; Change (Rattus norvegicus [26]): 7% and 4%; Change (Rattus norvegicus [8]; 25 mg/kg): 215% and 257% and 171% and 236% and 246%; Change (Rattus norvegicus [9]; 25 mg/kg): 64% [middle of 5 runs]; Change (Rattus norvegicus [20]; 50 mg/kg): -26% and -29%; Change (Rattus norvegicus [21]; 50 mg/kg): 57% and 69%; Change (Rattus norvegicus [11]; 25 mg/kg): 10% and 8% and 9% and 11%; Change (Rattus norvegicus [27]): 88% and 134% and 116% and 133%; Change (Rattus norvegicus [22]; 50 mg/kg): 17% and 26% and 13%; Change (Rattus norvegicus [28]): 339%; Change (Rattus norvegicus [23]; 50 mg/kg): 498% and 306%; Change (Rattus norvegicus [17]; 12.5 mg/kg): 98% [middle of 5 runs]; Change (Rattus norvegicus [29]): -32%; Change (Rattus norvegicus [18]; 25 mg/kg): -22% [middle of 4 runs]; Change (Rattus norvegicus [30]): 233%

— ChEMBL document CHEMBL1122242, “Phenylenebis(oxy)bis[2,2-dimethylpentanoic acid]s: agents that elevate high-density lipoproteins” (1983)
